Laboratory results: article PMC3212727 (The Journal of Experimental Medicine, 2006)

Tests used:
[1] = test system: TAP1-GFP in MelJuSo cells; experiment: TAP mobility assay; assay type: cell-based, human; settings: FRAP; for initial increase in intracellular peptides: measured 1 h after irradiation, Fig. 2A and unpublished data
Method in brief: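 FRAP was run at 37°C on MelJuSo cells stably expressing TAP1-GFP, imaged 1 h after 4 Gy γ-irradiation. Some cells were pretreated with 10 μM lactacystin for 30 min, ATP-depleted with 0.05% NaAz plus […] 2-deoxyglucose for 30 min, or given cycloheximide. An ER spot was bleached at full laser power and recovery followed with an attenuated beam. Diffusion coefficient came from bleach-corrected recovery half-times: ≥3 experiments, mean ± SD.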

mTOR pathway [2] = experiment: GFP expression of irradiated MelJuSo cells by flow cytometry; assay type: cell-based, human; settings: 20 nM rapamycin
Method in brief: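 MelJuSo cells stably transfected with EGFP in pcDNA3 (CMV promoter) received 0 or 25 Gy γ-irradiation (137Cs, 0.75 Gy/min), with or without 20 nM rapamycin. GFP fluorescence was read by flow cytometry at 0, 4 or 24 h after irradiation. n = 6, mean ± SD.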

mTOR pathway [3] = experiment: Surface MHC class I expression of MelJuSo cells; assay type: cell-based, human; settings: 25 Gy, 20 nM rapamycin, W6/32 flow cytometry, n = 4
Method in brief: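 Human melanoma MelJuSo cells received 0–25 Gy γ-irradiation (137Cs, 0.75 Gy/min). They were cultured for the stated times with or without 20 nM rapamycin, stained for surface MHC class I with W6/32 and analysed by flow cytometry, with a background control lacking primary antibody. Mean fluorescence intensity was expressed relative to nonirradiated control cells.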

mTOR pathway [4] = experiment: Biosynthetic labeling and immunoprecipitation of MHC molecules; assay type: cell-based, human; settings: HLA-A2-GFP MelJuSo, 0, 10 or 20 Gy, 6 h, 10 nM rapamycin, 35S-methionine/cystein 1 h
MC38 cells [5] = experiment: H2-Kb expression of MC38 cells by flow cytometry; assay type: cell-based, mouse; settings: MC38, 20 Gy, 24 h, 20 nM rapamycin; FITC mAb H-2Kb
Method in brief: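 MC38 murine colon adenocarcinoma cells (H-2b) were γ-irradiated with 20 Gy (137Cs, 0.75 Gy/min) and cultured 24 h with or without 20 nM rapamycin. They were then stained with FITC-labelled anti-H-2Kb mAb and analysed by flow cytometry against an isotype control antibody. Percentage of positive cells and mean fluorescence intensity were reported.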

MC38 cells [6] = experiment: 111In release cytotoxicity assay with gp70-specific CTL; assay type: cell-based, mouse; settings: 20 nM rapamycin 24 h, then 18 h with CTL

Row | SMILES | initial increase in intracellular peptides [1] | TAP activity in irradiated cells ([1]; pretreatment before irradiation, 4 Gy, measured 1 h later, n = 9) | GFP expression in response to ionizing radiation (mTOR pathway [2]; MelJuSo-EGFP (CMV promoter), 25 Gy, 24 h, n = 6) | GFP expression in nonirradiated cells (mTOR pathway [2]; MelJuSo-EGFP, no radiation) | MHC class I expression 4 h after irradiation (mTOR pathway [3]; 4 h) | radiation-induced increase in MHC class I expression 24 h after irradiation (mTOR pathway [3]; 24 h) | translation of GFP-tagged and endogenous MHC class I molecules, H chains and MHC class II molecules (mTOR pathway [4]) | radiation-induced up-regulation of MHC class I expression (MC38 cells [5]) | lysis of irradiated MC38 cells by gp70-specific CTL (MC38 cells [6]; 20 Gy, E:T 100:1 to 3.125:1) | CTL recognition of nonirradiated cells (MC38 cells [6]; MC38, no radiation)
1 | C[C@@H]1C[C@@H]([C@H](O)CC2CC(=O)NC(=O)C2)C(=O)[C@@H](C)C1 [cycloheximide] | not inhibited | no effect on TAP activity |  |  |  |  |  |  |  | 
2 | CO[C@H]1C[C@@H]2CC[C@@H](C)[C@@](O)(O2)C(=O)C(=O)N2CCCC[C@H]2C(=O)O[C@H]([C@H](C)C[C@@H]2CC[C@@H](O)[C@H](OC)C2)CC(=O)[C@H](C)/C=C(\C)[C@@H](O)[C@@H](OC)C(=O)[C@H](C)C[C@H](C)/C=C/C=C/C=C/1C [rapamycin] | not inhibited |  | no increase in GFP expression | decreased GFP expression | No effect | markedly reduced | inhibited | can be inhibited | enhanced lysis in a rapamycin-dependent fashion | no effect
